Source: PubChem
Shown are actives, neighbours in structure and some others; about 4.1% of the full set was active somewhere.
FLuc act counter: affects firefly luciferase, flagging false hits in luciferase stimulation screens; ATPlite luciferase biochemical, luminescence, 10 min; 0 = ATP-free wells, 1 = DMSO control; activation factor at 10 µM; 200,000 tested, under 10 active; AID 1027;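 active = luciferase activation factor, scaled between plate controls, of at least 2 with compound at 10 µM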
Target sequence (P08659 whole entry, looked up): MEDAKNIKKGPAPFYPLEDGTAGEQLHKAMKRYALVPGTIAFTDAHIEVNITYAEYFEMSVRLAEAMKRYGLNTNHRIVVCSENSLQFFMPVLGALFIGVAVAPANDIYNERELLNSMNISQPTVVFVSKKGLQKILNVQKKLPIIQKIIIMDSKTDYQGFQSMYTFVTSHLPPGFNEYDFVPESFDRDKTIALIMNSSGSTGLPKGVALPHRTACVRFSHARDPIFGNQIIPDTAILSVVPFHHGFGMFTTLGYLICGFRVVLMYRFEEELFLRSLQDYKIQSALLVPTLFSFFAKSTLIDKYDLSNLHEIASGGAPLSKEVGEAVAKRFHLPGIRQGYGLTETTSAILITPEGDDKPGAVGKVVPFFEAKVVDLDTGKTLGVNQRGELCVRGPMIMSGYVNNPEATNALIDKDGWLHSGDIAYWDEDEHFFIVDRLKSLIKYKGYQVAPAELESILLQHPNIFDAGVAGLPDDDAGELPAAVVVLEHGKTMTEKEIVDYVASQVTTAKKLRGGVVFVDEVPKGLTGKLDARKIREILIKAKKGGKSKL
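System: Luciferase/luciferin detection reagent, cell-free biochemical luciferase assay | Medium: PBS buffer for ATP | Dosing: Test compounds dosed from 2 mM stocks in 100% DMSO | Timing: 10 min at ambient temperature | Signal: Luminescence measurement of luciferase light output | Evaluation: Luciferase activation, seen as luminescence increase over controls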
NF-kB expr up: compounds increasing NF-kB expression in human neuronal cells; NF-kB reporter expression; hits give high values; 190,000 compounds, 1.6% hits; fold change at 12.5 µM; AID 1239; in the data active = fold change above about 3.3
FLuc inh counter: counter-screen for luciferase assay inhibitors: firefly luciferase inhibition; P08659; ATPLite firefly luciferase biochemical luminescence, 10 min; inhibition, % at 10 µM; 200,000 compounds, 1.5% hits; AID 1006;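 active = inhibition above about 50% when tested at 10 µM, limit read from the data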
APP 5'UTR act: APP 5'UTR luciferase reporter activation; SH-SY5Y APP 5'UTR luciferase reporter, luminescence; zero percent = DMSO vehicle wells; AID 1276; activation, % at 2 µM; 190,000 compounds, 1% hits;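 active = activation above a set limit, based on mean plus 3 SD of controls, cut at about 140% in these data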
STAT1 activator: activators of IFN-gamma induced STAT1 signaling. 200,000 compounds, 2.6% hits. activation (% of control), % at 5.5 µM. AID 932. NIH 3T3 STAT1-luciferase reporter, luminescence; 100% = IFN-gamma alone, no compound;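 active = activation above the screen-wide mean activation plus 3 SD, cut at about 130% in these data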
Numbers stand for hits; i = inactive; nt = not tested or not shown.

SMILES	FLuc act counter	NF-kB expr up	FLuc inh counter	APP 5'UTR act	STAT1 activator
Cc1ccccc1C(=O)Nn1cnc2ccccc2c1=O	i	i	i	i	i
CCNC(=S)N/N=C(\C)c1ccc(N2CCOCC2)cc1	i	i	i	i	i
CC1Oc2ccccc2C=C1/C=N/NC(=O)c1ccccc1 (stereo not drawn)	i	i	i	i	133
CN(C)c1ccccc1C(=O)c1ccccc1N(C)C	i	i	i	i	132
CC(=O)c1ccc(N=Nc2ccc(C)cc2)cc1	i	4.8	52	283	i
C/C(=N\NC(=O)CCC(=O)Nc1ccc(C)c(C)c1)c1cccs1	i	i	i	i	i
COc1cc(-c2cc(=O)c3ccccc3o2)ccc1O	i	i	i	i	134
COC(=O)c1ccccc1C(=O)N1CCCC(CCC(=O)NCc2ccc(F)c(F)c2)C1 (stereo not drawn)	i	i	i	i	i
CCOC(=O)C1CCN(Cc2cnc(Oc3ccc(C(C)(C)C)cc3)s2)CC1	i	i	i	i	i
Cc1nn2c(COc3ccc(NC(=O)c4ccccc4Cl)cc3)nnc2c2ccccc12	i	i	i	i	i
CC(=O)N(C)c1ccc(N=Nc2c(C)[nH]n(C(N)=S)c2=O)cc1	i	4.54	i	139.3	147.8
CCc1nnc(NC(=O)C2CCCN(c3nc4ccccc4s3)C2)s1 (stereo not drawn)	i	i	i	i	i
CC(=O)Nc1ccc(-c2csc(NCc3ccco3)n2)cc1	i	3.7	i	i	137
O=C(/C=C/c1cccc(Oc2ccccc2)c1)N1CCOCC1	i	i	i	145	139
c1ccc(-n2ncc3c2ncn2cnnc32)cc1	i	i	i	i	i
O=c1cc(-c2ccncc2)oc2ccccc12	i	i	i	i	i
N/C(=N\OC(=O)CC1CCCCC1)c1ccncc1	i	i	i	i	i
C/C(=N\OC(=O)c1ccc(Cl)cc1)c1sc(-c2ccccc2)nc1C	i	4.43	i	i	i
O=C(CCCOc1ccccc1)N1CCCc2ccccc21	i	i	i	i	i
O=C(N/N=C/c1cccnc1)c1[nH]ncc1Br	i	i	i	i	i
Cn1cnnc1SCC(=O)NCCc1ccc(Cl)cc1Cl	i	i	i	i	i
COc1cc(NC(=O)C(C)C)ccc1NC(=O)c1ccco1	i	i	i	i	134
Cc1ccc2c(CC(=O)N3CCc4ccccc43)coc2c1	i	i	i	i	138
Cc1ccc2cc(CCNC(=O)c3ccc(Br)o3)c(=O)[nH]c2c1	i	i	i	i	i
O=C(OCc1ccccc1F)c1ccc2c(c1)-c1ccccc1C2=O	i	4.1	i	i	i
SMILES	FLuc act counter	NF-kB expr up	FLuc inh counter	APP 5'UTR act	STAT1 activator
O=C(/C=C/N1CCOCC1)c1coc2ccccc12	i	i	54	i	136
Cc1cccc(S(=O)(=O)Nc2ccc(-c3nc4ccc(C)cc4s3)cc2)c1	i	i	i	163.1	147.2
O=C(CSc1ncnc2c1nnn2-c1ccc(F)cc1)NCC1CCCO1 (stereo not drawn)	i	i	i	i	i
COCCCn1c(SCc2nnc(-c3ccccc3)o2)nc2sc3c(c2c1=O)CCC3	i	i	i	i	i
O=C(NC1CCCCC1)C1Cc2ccccc2CN1S(=O)(=O)c1ccc(F)cc1 (stereo not drawn)	i	i	i	i	i
Cn1c(/C=C/c2ccccc2)nc2ccccc21	i	i	93.8	i	i
Nc1nc2ccc(O)cc2s1	i	i	i	i	i
O=C(c1cc(-c2ccccc2)on1)N1CCCC1	i	4.1	i	i	132
Cn1cccc1/C=C1\CCc2ccccc2C1=O	i	5.9	70	167	i
CCOC(=O)/C(C#N)=C\C1=C(N2CCOCC2)CC(C)(C)OC1	i	i	i	i	i
O=C(OCC(=O)N1CCN(C(=O)c2ccco2)CC1)c1ccccc1OCc1ccc(Cl)cc1	i	i	i	i	i
Cn1c(SCC(=O)c2ccccc2)nnc1-c1ccc(O)cc1	i	i	i	i	129.4
Cc1cc(N)n(Cc2cccs2)n1	i	i	i	i	i
COc1ccc(CN2CCn3nc(C(=O)NC4CC4)cc3C2=O)cc1	i	i	i	i	i
O=Cc1c(Sc2ccccc2)nc2ccccn2c1=O	i	4.2	i	i	i
CCc1ccc2nc(NC(=O)c3cc(C)on3)sc2c1	i	3.5	i	i	133
CCC(C(=O)NC1CCCCC1)n1c(SCc2cccc(C)c2)nc2ccncc21 (stereo not drawn)	i	i	68	i	i
OCc1ccccc1OCCOc1ccc(Cl)c2cccnc12	i	i	i	i	i
CNC(=S)N/N=C(\C)c1ccc(N2CCOCC2)cc1	i	6.3	i	i	i
COc1cccc(C(=O)/C=C/Nc2ccc(S(=O)(=O)Nc3cnc4ccccc4n3)cc2)c1	i	i	i	i	136.6
O=[N+]([O-])c1ccc2ccn(C3OCC(O)C(O)C3O)c2c1 (stereo not drawn)	i	i	i	i	i
Brc1ccc(-c2noc(CCc3ccccc3)n2)cc1	nt	nt	nt	i	i
COc1ccc(C2=C(N)c3ccccc3C2=O)cc1	i	i	57	i	133
CC(C)N(Cc1nnc(-c2ccccc2Cl)o1)C(=O)c1cccc(C#N)c1	i	nt	i	i	i
Cc1cc(NC(=O)NC(=O)c2cccc(OC(F)(F)C(F)F)c2)n[nH]1	i	i	i	i	132
SMILES	FLuc act counter	NF-kB expr up	FLuc inh counter	APP 5'UTR act	STAT1 activator
Clc1ccc(SCc2cn3cccnc3n2)cc1	i	i	i	i	i
Cn1ccs/c1=N\C(=O)Nc1ccccc1	i	i	i	i	141
O=C(Nc1ccccc1)c1cc2ccccc2c(=O)s1	i	i	i	i	146
O=C(Cn1cnc2ccccc2c1=O)c1ccc2ccccc2c1	i	i	i	i	i
c1ccc(CCNc2nc(-c3cccnc3)cs2)cc1	i	i	i	i	133.2
Brc1ccccc1-c1nnc(COc2cccc3cccnc23)o1	i	i	i	i	i
NC(=O)C1CC(=O)N(c2ccc(OCc3ccc(Cl)cc3)cc2)C1 (stereo not drawn)	i	i	i	i	i
O=C(NCCCc1ccccc1)c1cnc2n(c1=O)CCS2	i	i	i	i	139
CCN(CC)S(=O)(=O)c1cc(NC(=O)c2ccc(Br)s2)ccc1C	i	i	i	i	138
O=C(Nc1ccccc1)Nc1cccc2nsnc12	i	4.29	i	i	140.4
Cn1cccc1/C=C1\CC(C(C)(C)C)C/C(=C\c2cccn2C)C1=O (stereo not drawn)	i	i	i	i	i
CCOc1cccc(NC(=O)C2CC(=O)N(c3ccc(F)cc3)C2)c1 (stereo not drawn)	i	i	i	i	i
O=C(Cc1ccc(Br)cc1)c1ccc(O)cc1O	i	i	i	i	130
O=C1CCCC(O)=C1C=NCc1ccccc1	i	i	i	i	i
Cc1[nH]c(=O)[nH]c(=O)c1S(=O)(=O)N1CCCC1	i	i	i	i	i
O=C(CCC(=O)Nc1ccccc1)NNC(=O)c1cccs1	i	i	i	i	i
Cc1ccc(NC(=O)c2nnn(-c3cc(C)cc(C)c3)c2N)cc1	i	i	i	i	129
